Data published in ChEMBL document CHEMBL3244264, “Anticandidal activity of 5-fluorocytosine-peptide conjugates” (J Med Chem, 1979).
In brackets after ≈: the same amount, converted by molar mass. Starred links: 1 amine or outer side, 2 acyl side, 3 side chain; linkers in the order of their positions; H or OH if unused. Residues, ends and D or L forms follow the SMILES beside them. *: point of attachment. Suc = O=C(CCC(=O)[*:2])[*:1]; OBn = c1ccc(CO*)cc1

Columns and labels:
[1] = test system: Saccharomyces cerevisiae; experiment: Antiyeast activity against Saccharomyces cerevisiae 9763 assessed as total inhibition of fungal growth after 24 to 48 hrs by microdilution-colorimetric method; assay type: functional
How it was run: (§1)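 Microdilution in yeast nitrogen base (0.67%) with 3% dextrose and 0.004% bromothymol blue, pH 7.2, filter-sterilized; twofold serial dilutions 1.28 mg/mL to 0.04 μg/mL. Overnight culture resuspended to about 2×10^6 cells/mL, 50-μL drop per well; organism-free and drug-free control wells. 48 h at 37 °C, read at 24 and 48 h. MIC is the lowest concentration with no blue-to-yellow/light green change; values normalized to molar equivalents of 5-FC.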

[2] = test system: Pichia kudriavzevii; experiment: Antiyeast activity against Candida krusei 1-T assessed as total inhibition of fungal growth after 24 to 48 hrs by microdilution-colorimetric method; assay type: functional; how it was run: as §1
[3] = test system: Candida albicans; experiment: Antiyeast activity against Candida albicans clinical isolate 1-V assessed as total inhibition of fungal growth after 24 to 48 hrs by microdilution-colorimetric method; assay type: functional; how it was run: as §1
[4] = Chemical stability of the compound in solutions of organism-free yeast nitrogen base assessed as half life at 50 uM at 37 degC by UV absorbance analysis; assay type: physicochemical; conditions: organism-free yeast nitrogen base solution
How it was run: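 Organism-free yeast nitrogen base (0.67%) with 3% dextrose, pH 7.2 (KOH), held at 37 °C in thermostatted cells. Compound in Me2SO added to a final concentration of ca. 5×10^-5 M. Hydrolysis followed as the fall in absorbance at 305 nm over time, first-order fit. Slower compounds (t1/2 > 5 h) were incubated separately and aliquots read at intervals.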

[5] = test system: Candida albicans; experiment: Antiyeast activity against Candida albicans WD 18-4 assessed as total inhibition of fungal growth after 24 to 48 hrs by microdilution-colorimetric method; assay type: functional; how it was run: as §1

Structure (SMILES): CC(C)C[C@H](NC(=O)[C@H](C)NC(=O)CCC(=O)Nc1nc(=O)[nH]cc1F)C(=O)OCc1ccccc1
- MIC [1]: 0.31 µg/mL (≈ 0.616 µM)
- MIC [2]: 20 µg/mL (≈ 39.7 µM)
- MIC [3]: 0.62 µg/mL (≈ 1.23 µM)
- half-life at 50 µM [4]: 1.1 h
- MIC [5]: 5 µg/mL (≈ 9.93 µM)

Structure (SMILES): CC(C)C[C@H](NC(=O)CCC(=O)Nc1nc(=O)[nH]cc1F)C(=O)N[C@@H](CC(C)C)C(=O)OCc1ccccc1
- MIC [1]: 0.31 µg/mL (≈ 0.568 µM)
- MIC [2]: 20 µg/mL (≈ 36.7 µM)
- MIC [3]: 0.62 µg/mL (≈ 1.14 µM)
- MIC [5]: 2.5 µg/mL (≈ 4.58 µM)

Structure (SMILES): O=C(CCC(=O)Nc1nc(=O)[nH]cc1F)NCC(=O)NCC(=O)OCc1ccccc1
- MIC [1]: 0.62 µg/mL (≈ 1.43 µM)
- MIC [2]: 20 µg/mL (≈ 46.1 µM)
- MIC [3]: 0.62 µg/mL (≈ 1.43 µM)
- half-life at 50 µM [4]: 0.3 h
- MIC [5]: 5 µg/mL (≈ 11.5 µM)

Structure (SMILES): CC(C)C[C@H](NC(=O)[C@H](C)NC(=O)CCC(=O)Nc1nc(=O)[nH]cc1F)C(=O)O
- MIC [1]: 0.31 µg/mL (≈ 0.75 µM)
- MIC [2]: 10 µg/mL (≈ 24.2 µM)
- MIC [3]: 0.31 µg/mL (≈ 0.75 µM)
- half-life at 50 µM [4]: 1.7 h
- MIC [5]: 5 µg/mL (≈ 12.1 µM)

Structure (SMILES): CC(C)C[C@H](NC(=O)[C@H](CC(C)C)NC(=O)CCC(=O)Nc1nc(=O)[nH]cc1F)C(=O)O
- MIC [1]: 0.31 µg/mL (≈ 0.681 µM)
- MIC [2]: 10 µg/mL (≈ 22 µM)
- MIC [3]: 0.31 µg/mL (≈ 0.681 µM)
- half-life at 50 µM [4]: 2.9 h
- MIC [5]: 5 µg/mL (≈ 11 µM)

Structure (SMILES): CC(C)C[C@H](NC(=O)CCC(=O)O)C(=O)N[C@@H](CC(C)C)C(=O)OCc1ccccc1
- MIC [1]: 80 µg/mL (≈ 184 µM)
- MIC [2]: 320 µg/mL (≈ 736 µM)
- MIC [3]: 80 µg/mL (≈ 184 µM)
- MIC [5]: > 20 µg/mL

Structure (SMILES): CC(=O)Nc1nc(O)ncc1F
- MIC [1]: 0.31 µg/mL (≈ 1.81 µM)
- MIC [2]: 40 µg/mL (≈ 234 µM)
- MIC [3]: 2.5 µg/mL (≈ 14.6 µM)
- half-life at 50 µM [4]: 17.6 h
- MIC [5]: 5 µg/mL (≈ 29.2 µM)

Structure (SMILES): CC(C)(C)OC(=O)N[C@@H](CCC(=O)Nc1nc(=O)[nH]cc1F)C(=O)OCc1ccccc1
- MIC [1]: 1.25 µg/mL (≈ 2.79 µM)
- MIC [2]: 20 µg/mL (≈ 44.6 µM)
- MIC [3]: 2.5 µg/mL (≈ 5.57 µM)
- half-life at 50 µM [4]: 10 h
- MIC [5]: 2.5 µg/mL (≈ 5.57 µM)

Structure (SMILES): C[C@H](NC(=O)OC(C)(C)C)C(=O)NCC(=O)Nc1nc(=O)[nH]cc1F
- MIC [1]: 0.62 µg/mL (≈ 1.74 µM)
- MIC [2]: 20 µg/mL (≈ 56 µM)
- MIC [3]: 0.62 µg/mL (≈ 1.74 µM)
- half-life at 50 µM [4]: 2.3 h
- MIC [5]: 1.25 µg/mL (≈ 3.5 µM)

Structure (SMILES): O=C(CNC(=O)OCc1ccccc1)Nc1nc(=O)[nH]cc1F
- MIC [1]: 0.31 µg/mL (≈ 0.968 µM)
- MIC [2]: 10 µg/mL (≈ 31.2 µM)
- MIC [3]: 0.62 µg/mL (≈ 1.94 µM)
- MIC [5]: 2.5 µg/mL (≈ 7.81 µM)

Structure (SMILES): CC(C)C[C@H](NC(=O)[C@H](C)NC(=O)CCC(=O)O)C(=O)OCc1ccccc1 (Suc-Ala-Leu-OBn)
- MIC [1]: 160 µg/mL (≈ 408 µM)
- MIC [2]: 320 µg/mL (≈ 815 µM)
- MIC [3]: 80 µg/mL (≈ 204 µM)
- MIC [5]: > 20 µg/mL

Structure (SMILES): O=C(O)CCC(=O)NCC(=O)NCC(=O)OCc1ccccc1 (Suc-Gly-Gly-OBn)
- MIC [1]: 320 µg/mL (≈ 993 µM)
- MIC [2]: 320 µg/mL (≈ 993 µM)
- MIC [3]: 320 µg/mL (≈ 993 µM)
- MIC [5]: > 20 µg/mL

Structure (SMILES): Nc1nc(=O)[nH]cc1F [FLUCYTOSINE]
- MIC [1]: 0.31 µg/mL (≈ 2.4 µM)
- MIC [2]: 5 µg/mL (≈ 38.7 µM)
- MIC [3]: 0.31 µg/mL (≈ 2.4 µM)
- MIC [5]: 5 µg/mL (≈ 38.7 µM)

Structure (SMILES): O=c1[nH]cc(F)c(=O)[nH]1 [FLUOROURACIL]
- MIC [1]: 1.25 µg/mL (≈ 9.61 µM)
- MIC [2]: 2.5 µg/mL (≈ 19.2 µM)
- MIC [3]: 2.5 µg/mL (≈ 19.2 µM)
- MIC [5]: > 20 µg/mL

Structure (SMILES): O=C(O)CCC(=O)O [SUCCINIC ACID]
- MIC [1]: 640 µg/mL (≈ 5420 µM)
- MIC [2]: 320 µg/mL (≈ 2710 µM)
- MIC [3]: 320 µg/mL (≈ 2710 µM)
- MIC [5]: > 20 µg/mL
